Data published in ChEMBL document CHEMBL2040767, “Development of Polar Adenosine A2A Receptor Agonists for Inflammatory Bowel Disease: Synergism with A2B Antagonists” (ACS Med Chem Lett, 2011).

Assays:
Adenosine receptor A1 [1] = biological target: T1, Adenosine receptor A1 (Rattus norvegicus, UniProt P25099); test: Displacement of [3H]CCPA from adenosine A1 receptor in rat brain cortex; type: tissue-based
T1 sequence (P25099 whole entry): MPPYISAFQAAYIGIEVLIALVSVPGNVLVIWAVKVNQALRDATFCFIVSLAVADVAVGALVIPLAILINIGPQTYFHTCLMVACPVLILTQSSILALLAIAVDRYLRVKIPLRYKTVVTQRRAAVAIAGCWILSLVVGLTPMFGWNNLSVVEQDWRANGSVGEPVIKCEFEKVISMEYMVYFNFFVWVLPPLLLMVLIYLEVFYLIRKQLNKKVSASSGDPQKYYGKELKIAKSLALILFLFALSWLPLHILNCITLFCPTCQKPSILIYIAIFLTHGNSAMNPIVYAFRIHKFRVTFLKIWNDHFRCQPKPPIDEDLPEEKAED

Adenosine receptor A2a [2] = biological target: T2, Adenosine receptor A2a (Rattus norvegicus, UniProt P30543); test: Displacement of [3H]MSX-2 from adenosine A2A receptor in rat brain striatum; type: tissue-based
T2 sequence (P30543 whole entry): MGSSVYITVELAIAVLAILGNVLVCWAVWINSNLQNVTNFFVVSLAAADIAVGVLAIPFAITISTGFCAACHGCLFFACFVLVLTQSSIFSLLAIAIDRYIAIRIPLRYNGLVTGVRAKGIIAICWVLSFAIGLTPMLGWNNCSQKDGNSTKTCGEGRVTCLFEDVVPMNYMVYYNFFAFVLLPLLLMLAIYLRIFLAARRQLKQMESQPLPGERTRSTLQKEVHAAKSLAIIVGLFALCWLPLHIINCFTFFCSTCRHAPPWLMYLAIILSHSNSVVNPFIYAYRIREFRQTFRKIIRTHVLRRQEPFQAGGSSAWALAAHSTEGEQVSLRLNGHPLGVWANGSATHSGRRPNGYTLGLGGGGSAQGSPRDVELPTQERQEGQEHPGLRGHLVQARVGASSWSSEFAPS

Adenosine receptor A2a [3] = biological target: T3, Adenosine receptor A2a (Homo sapiens, UniProt P29274); test: Displacement of [3H]CGS21680 from human recombinant adenosine A2A receptor
T3 sequence (P29274 whole entry): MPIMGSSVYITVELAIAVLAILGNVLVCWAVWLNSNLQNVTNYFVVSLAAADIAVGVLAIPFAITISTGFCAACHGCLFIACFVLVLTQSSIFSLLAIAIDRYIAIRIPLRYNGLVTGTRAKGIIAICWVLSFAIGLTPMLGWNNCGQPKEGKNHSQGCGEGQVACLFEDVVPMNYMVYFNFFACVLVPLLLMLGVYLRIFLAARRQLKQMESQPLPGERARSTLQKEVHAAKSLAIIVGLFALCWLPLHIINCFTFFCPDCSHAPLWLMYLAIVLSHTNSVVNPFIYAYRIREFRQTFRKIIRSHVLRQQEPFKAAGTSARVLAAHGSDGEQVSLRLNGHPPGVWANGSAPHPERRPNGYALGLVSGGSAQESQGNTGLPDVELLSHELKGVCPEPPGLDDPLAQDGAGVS

Adenosine receptor A3 [4] = biological target: T4, Adenosine receptor A3 (Homo sapiens, UniProt P0DMS8); test: Displacement of [3H]PSB-11 from human recombinant adenosine A3 receptor expressed in CHO cells; type: cell-based
T4 sequence (P0DMS8 whole entry): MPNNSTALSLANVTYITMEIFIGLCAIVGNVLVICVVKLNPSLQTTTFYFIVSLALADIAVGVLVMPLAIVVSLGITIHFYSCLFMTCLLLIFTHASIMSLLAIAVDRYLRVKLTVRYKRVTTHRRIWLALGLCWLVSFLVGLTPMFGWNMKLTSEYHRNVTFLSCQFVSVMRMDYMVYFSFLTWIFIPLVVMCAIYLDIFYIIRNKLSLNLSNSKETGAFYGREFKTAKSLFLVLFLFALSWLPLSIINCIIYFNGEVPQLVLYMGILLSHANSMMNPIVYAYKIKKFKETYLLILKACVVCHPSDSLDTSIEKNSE
Procedure, shortened: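 Competition binding at human recombinant A3 receptor with [3H]PSB-11 as radioligand; Ki reported as mean ± SEM from three experiments.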

[5] = biological target: T5, Adenosine receptor A2b (Rattus norvegicus) (UniProt P29276); test: Antagonist activity at adenosine A2B receptor in Wistar rat ileum/jejunum segment assessed as reversal of TNBS-induced inhibition of Ach-induced contraction at 10 uM after 30 mins; type: functional, tissue-based; parameters: scale not given: the % may be the effect or the level left
T5 sequence (whole entry): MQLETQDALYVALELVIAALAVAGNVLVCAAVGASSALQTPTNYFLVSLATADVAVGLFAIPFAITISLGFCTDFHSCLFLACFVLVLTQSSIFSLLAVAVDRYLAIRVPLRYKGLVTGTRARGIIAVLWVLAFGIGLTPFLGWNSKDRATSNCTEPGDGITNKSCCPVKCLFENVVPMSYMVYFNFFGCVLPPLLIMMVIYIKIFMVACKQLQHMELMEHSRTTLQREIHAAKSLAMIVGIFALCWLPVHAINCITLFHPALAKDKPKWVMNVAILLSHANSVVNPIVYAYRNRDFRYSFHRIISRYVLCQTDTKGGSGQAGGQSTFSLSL
Procedure, shortened: (§1)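 Ex vivo rat ileum/jejunum segments; contractions evoked by acetylcholine 1 mM, expressed as % of Ach contraction without drug (100%). Acute inflammation induced by TNBS 10 mM, with the A2B antagonist (1–100 μM) preincubated alongside TNBS. Means ± SEM of seven experiments.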

[6] = biological target: T5, Adenosine receptor A2b (Rattus norvegicus); test: Antagonist activity at adenosine A2B receptor in Wistar rat ileum/jejunum segment assessed as reversal of TNBS-induced inhibition of Ach-induced contraction at 100 uM after 30 mins; type: functional, tissue-based; parameters: scale not given: the % may be the effect or the level left; procedure, shortened: as §1
[7] = biological target: T5, Adenosine receptor A2b (Rattus norvegicus); test: Antagonist activity at adenosine A2B receptor in Wistar rat ileum/jejunum segment assessed as reversal of TNBS-induced inhibition of Ach-induced contraction after 30 mins; type: functional, tissue-based; procedure, shortened: as §1
Adenosine receptor A1 [8] = biological target: T6, Adenosine receptor A1 (Homo sapiens, UniProt P30542); test: Displacement of [3H]CCPA from human recombinant adenosine A1 receptor
T6 sequence (P30542 whole entry): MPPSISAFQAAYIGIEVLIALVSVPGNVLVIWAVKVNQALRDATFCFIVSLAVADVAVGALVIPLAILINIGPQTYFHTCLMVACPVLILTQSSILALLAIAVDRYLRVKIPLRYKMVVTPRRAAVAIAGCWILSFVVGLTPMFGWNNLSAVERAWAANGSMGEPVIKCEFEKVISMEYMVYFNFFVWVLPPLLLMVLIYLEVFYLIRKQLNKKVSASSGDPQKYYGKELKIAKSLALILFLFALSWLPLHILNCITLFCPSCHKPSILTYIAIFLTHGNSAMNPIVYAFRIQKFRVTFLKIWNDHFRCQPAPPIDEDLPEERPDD

Adenosine receptor A2a [9] = biological target: T2, Adenosine receptor A2a; test: Displacement of [3H]CGS21680 from adenosine A2A receptor in rat brain striatum; type: tissue-based
Adenosine receptor A2b = biological target: T7, Adenosine receptor A2b (Homo sapiens, UniProt P29275); test: Displacement of [3H]PSB-603 from human recombinant adenosine A2B receptor expressed in CHO cells after 75 mins by liquid scintillation assay; type: cell-based
T7 sequence (P29275 whole entry): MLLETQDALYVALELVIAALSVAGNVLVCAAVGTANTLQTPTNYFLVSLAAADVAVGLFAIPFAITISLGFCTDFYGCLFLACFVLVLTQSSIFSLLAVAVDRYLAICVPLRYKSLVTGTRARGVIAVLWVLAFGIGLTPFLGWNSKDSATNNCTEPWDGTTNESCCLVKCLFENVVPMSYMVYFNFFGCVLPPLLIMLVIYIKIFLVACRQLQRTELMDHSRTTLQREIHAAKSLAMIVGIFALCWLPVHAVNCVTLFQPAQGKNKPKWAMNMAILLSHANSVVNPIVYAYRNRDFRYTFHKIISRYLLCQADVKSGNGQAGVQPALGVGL

Adenosine receptor A3 [10] = biological target: T4, Adenosine receptor A3; test: Displacement of [3H]NECA from human recombinant adenosine A3 receptor
Adenosine receptor A2a [11] = biological target: T3, Adenosine receptor A2a; test: Agonist activity at human adenosine A2A receptor expressed in CHO-K1 cells by cAMP accumulation assay; type: functional, cell-based

**Q.** What does the source list for `Nc1nc(SCC(=O)O)nc2c1ncn2[C@@H]1O[C@H](CO)[C@@H](O)[C@H]1O`?
**A.** Ki (Adenosine receptor A1 [1]): 1.93 µM; Ki (Adenosine receptor A2a [2]): > 10 µM; Ki (Adenosine receptor A2a [3]): > 10 µM; Ki (Adenosine receptor A3 [4]): > 10 µM

**Q.** With `CCCn1c(=O)[nH]c2nc(-c3ccc(S(=O)(=O)N4CCN(Cc5ccccc5)CC4)cc3)[nH]c2c1=O` as the molecule, how does the Activity [5] read?
**A.** 53.3%

**Q.** And the Activity [6]?
**A.** 86.1%

**Q.** And the Activity [7]?
**A.** Dose-dependent effect

**Q.** `Nc1nc(SCCc2ccc(S(=O)(=O)O)cc2)nc2c1ncn2[C@@H]1O[C@H](CO)[C@@H](O)[C@H]1O` was tested. Which Ki (Adenosine receptor A1 [1]) did it give?
**A.** ≥ 10 µM

**Q.** And the Ki (Adenosine receptor A1 [8])?
**A.** 0.541 µM

**Q.** And the Ki (Adenosine receptor A2a [9])?
**A.** 0.0444 µM

**Q.** And the Ki (Adenosine receptor A2a [3])?
**A.** 0.36 µM

**Q.** What about the Ki (Adenosine receptor A2b) of the same molecule?
**A.** > 10 µM

**Q.** What about the Ki (Adenosine receptor A3 [4]) of the same molecule?
**A.** > 10 µM

**Q.** And the Ki (Adenosine receptor A3 [10])?
**A.** > 1 µM

**Q.** What about the EC50 (Adenosine receptor A2a [11]) of the same molecule?
**A.** 0.117 µM

**Q.** How did the Ki (Adenosine receptor A1 [1]) turn out when `Nc1nc(S(=O)(=O)CCc2ccc(S(=O)(=O)O)cc2)nc2c1ncn2[C@@H]1O[C@H](CO)[C@@H](O)[C@H]1O` was run?
**A.** 1.8 µM

**Q.** And the Ki (Adenosine receptor A1 [8])?
**A.** 0.545 µM

**Q.** And the Ki (Adenosine receptor A2a [9])?
**A.** > 10 µM

**Q.** What about the Ki (Adenosine receptor A2a [3]) of the same molecule?
**A.** > 10 µM

**Q.** What about the Ki (Adenosine receptor A3 [4]) of the same molecule?
**A.** > 10 µM

**Q.** How did the Ki (Adenosine receptor A1 [1]) turn out when `Nc1nc(SCCc2ccc(C(=O)O)cc2)nc2c1ncn2[C@@H]1O[C@H](CO)[C@@H](O)[C@H]1O` was run?
**A.** 1.01 µM

**Q.** What about the Ki (Adenosine receptor A1 [8]) of the same molecule?
**A.** 0.404 µM

**Q.** What about the Ki (Adenosine receptor A2a [9]) of the same molecule?
**A.** 0.152 µM

**Q.** And the Ki (Adenosine receptor A2a [3])?
**A.** ≥ 10 µM

**Q.** What about the Ki (Adenosine receptor A2b) of the same molecule?
**A.** > 10 µM

**Q.** And the Ki (Adenosine receptor A3 [4])?
**A.** > 10 µM

**Q.** And the Ki (Adenosine receptor A3 [10])?
**A.** > 1 µM
